Experimental data as given in ChEMBL document CHEMBL1649585, “Role of the Mycobacterium tuberculosis P55 efflux pump in intrinsic drug resistance, oxidative stress responses, and growth” (2009).
Converted amounts (≈) assume the structure as drawn. The source made the active and inactive calls. No cut-off for these calls is given here. Where a SMILES comes first, the peptide text is derived from it. Bridges are numbered along the chain shown (N, C = ends). [ ]: non-standard residue; d: D form. The star is where a group is joined. Ileψ(thiazoline)Cys = CC[C@H](C)[C@H](N)C1=N[C@H](C(=O)*)CS1; dOrn = NCCC[C@@H](N)C(=O)O

Experiments:
[1] = tested on: Mycobacterium tuberculosis variant bovis BCG; test: Decrease in intracellular redox potential in Mycobacterium bovis BCG KOP55 harboring inactivated p55 gene assessed as decreased accumulation of formazan at 256 mg/liter after 1 hr by MTT assay; assay type: functional; set-up: scale not given: the % may be the effect or the level left
How it was run: (§1)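 MTT reduction as an index of intracellular redox potential: cultures at OD600 0.2 treated with drug or solvent for 1 h at 37°C in quadruplicate wells, MTT (2 mg/ml stock) added, 3 h further incubation. Formazan solubilised with 10% SDS, 30 min shaking, absorbance at 600 nm. Repeated at least three independent times.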

[2] = tested on: Mycobacterium tuberculosis variant bovis BCG; test: Effect on intracellular redox potential in Mycobacterium bovis BCG KOP55 harboring pPAZ23 carrying p27-p55 operon assessed as accumulation of formazan at 256 mg/liter after 1 hr by MTT assay; assay type: functional, organism-based; how it was run: as §1
[3] = tested on: Mycobacterium tuberculosis variant bovis BCG; test: Antimicrobial activity against Mycobacterium bovis BCG P55 at 5 umol after 14 days by disk diffusion method; assay type: functional
How it was run: (§2)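 Disc assay on Middlebrook 7H10 agar: lawn spread from a suspension of 10^6 cells/ml, discs carrying the redox compound placed on the lawn, halos recorded after 14 days at 37°C.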

[4] = tested on: Mycobacterium tuberculosis variant bovis BCG; test: Antimicrobial activity against Mycobacterium bovis BCG KOP55 harboring inactivated p55 gene at 5 umol after 14 days by disk diffusion method; assay type: functional; how it was run: as §2
[5] = tested on: Mycobacterium tuberculosis variant bovis BCG; test: Antimicrobial activity against Mycobacterium bovis BCG KOP55 harboring inactivated p55 gene by twofold dilution method; assay type: functional
How it was run: (§3)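 Agar MIC: log-phase cultures diluted to 10^5 cells/ml, 10 µl spotted onto Middlebrook 7H10 plates with serial twofold antibiotic dilutions. Visible growth scored after 21 days at 37°C. Triplicate, repeated at least three times.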

[6] = tested on: Mycobacterium tuberculosis variant bovis BCG; test: Antimicrobial activity against Mycobacterium bovis BCG KOP55 harboring inactivated p55 gene by resazurine microtiter assay; assay type: functional; conditions: KOP55, Urine
How it was run: (§4)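 Resazurin microdilution in liquid medium: serial twofold compound dilutions, plates incubated 8 days at 37°C, then 2 more days after adding resazurin. MIC read from the indicator. Run in triplicate and repeated at least three times.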

[7] = tested on: Mycobacterium tuberculosis variant bovis BCG; test: Antimicrobial activity against Mycobacterium bovis BCG KOP55 harboring pPAZ23 carrying p27-p55 operon by resazurine microtiter assay; assay type: functional; conditions: KOP55, Urine; how it was run: as §4
[8] = tested on: Mycobacterium tuberculosis variant bovis BCG; test: Antimicrobial activity against Mycobacterium bovis BCG KOP55 harboring inactivated p55 gene by resazurine microtiter assay in presence of 0.1 mg/liter valinomycin; assay type: functional; conditions: KOP55, Urine
How it was run: (§5)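 Resazurin microdilution MIC (serial twofold dilutions, 8 days at 37°C plus 2 days after resazurin) run with a fixed subinhibitory level of efflux pump inhibitor (valinomycin, reserpine or CCCP) present throughout. Triplicate, repeated at least three times.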

[9] = tested on: Mycobacterium tuberculosis variant bovis BCG; test: Antimicrobial activity against Mycobacterium bovis BCG KOP55 harboring pPAZ23 carrying p27-p55 operon by resazurine microtiter assay in presence of 0.1 mg/liter valinomycin; assay type: functional; conditions: KOP55, Urine; how it was run: as §5
[10] = tested on: Mycobacterium tuberculosis variant bovis BCG; test: Antimicrobial activity against Mycobacterium bovis BCG KOP55 harboring inactivated p55 gene by resazurine microtiter assay in presence of 1 mg/liter CCCP; assay type: functional; conditions: KOP55, Urine; how it was run: as §5
[11] = tested on: Mycobacterium tuberculosis variant bovis BCG; test: Antimicrobial activity against Mycobacterium bovis BCG KOP55 harboring inactivated p55 gene by resazurine microtiter assay in presence of 0.5 mg/liter reserpine; assay type: functional; conditions: KOP55, Urine; how it was run: as §5
[12] = tested on: Mycobacterium tuberculosis variant bovis BCG; test: Antimicrobial activity against Mycobacterium bovis BCG KOP55 harboring pPAZ23 carrying p27-p55 operon by resazurine microtiter assay in presence of 0.5 mg/liter reserpine; assay type: functional; conditions: KOP55, Urine; how it was run: as §5
[13] = tested on: Mycobacterium tuberculosis variant bovis BCG; test: Antimicrobial activity against Mycobacterium bovis BCG KOP55 harboring pPAZ23 carrying p27-p55 operon by resazurine microtiter assay in presence of 1 mg/liter CCCP; assay type: functional; conditions: KOP55, Urine; how it was run: as §5
[14] = tested on: Mycobacterium tuberculosis variant bovis BCG; test: Antimicrobial activity against Mycobacterium bovis BCG KOP55 harboring pPAZ23 carrying p27-p55 operon by twofold dilution method; assay type: functional; how it was run: as §3
[15] = tested on: Mycobacterium tuberculosis variant bovis BCG; test: Increase in intracellular redox potential in Mycobacterium bovis BCG KOP55 harboring pPAZ23 carrying p27-p55 operon assessed as increased accumulation of formazan at 64 mg/liter after 1 hr by MTT assay; assay type: functional; how it was run: as §1
[16] = tested on: Mycobacterium tuberculosis variant bovis BCG; test: Antimicrobial activity against Mycobacterium bovis BCG P55 at 0.125 umol after 14 days by disk diffusion method; assay type: functional; how it was run: as §2
[17] = tested on: Mycobacterium tuberculosis variant bovis BCG; test: Antimicrobial activity against Mycobacterium bovis BCG KOP55 harboring inactivated p55 gene at 0.125 umol after 14 days by disk diffusion method; assay type: functional; how it was run: as §2
[18] = tested on: Mycobacterium tuberculosis variant bovis BCG; test: Increase in intracellular redox potential in Mycobacterium bovis BCG KOP55 harboring inactivated p55 gene assessed as increased accumulation of formazan at 64 mg/liter after 1 hr by MTT assay; assay type: functional; how it was run: as §1
[19] = tested on: Mycobacterium tuberculosis variant bovis BCG; test: Effect on intracellular redox potential in Mycobacterium bovis BCG KOP55 harboring pPAZ23 carrying p27-p55 operon assessed as accumulation of formazan at 5 mg/liter after 1 hr by MTT assay; assay type: functional, organism-based; how it was run: as §1
[20] = tested on: Mycobacterium tuberculosis variant bovis BCG; test: Decrease in intracellular redox potential in Mycobacterium bovis BCG KOP55 harboring inactivated p55 gene assessed as decreased accumulation of formazan at 5 mg/liter after 1 hr by MTT assay; assay type: functional; set-up: scale not given: the % may be the effect or the level left; how it was run: as §1
[21] = tested on: Mycobacterium tuberculosis variant bovis BCG; test: Antimicrobial activity against Mycobacterium bovis BCG P55 by resazurine microtiter assay; assay type: functional; conditions: P55, Urine; how it was run: as §4

## CN(C)C(=O)/N=N/C(=O)N(C)C [DIAMIDE]
[1]
  Activity: 35%
[2]
  Activity: inactive
[3]
  inhibition zone (IZ): 0 mm
[4]
  inhibition zone (IZ): 30 mm

## CN(C)CCCN1c2ccccc2Sc2ccc(Cl)cc21 [CHLORPROMAZINE]
[5]
  MIC: 4 µg/mL (≈ 12.5 µM)

## N#CC(C#N)=NNc1cccc(Cl)c1 [CARBONYL CYANIDE M-CHLOROPHENYLHYDRAZONE]
[6]
  MIC: 2 µg/mL

## CC[C@@H](CO)NCCN[C@@H](CC)CO [ETHAMBUTOL]
[6]
  MIC: 2 µg/mL

## O=[N+]([O-])c1cn2c(n1)OC[C@@H](OCc1ccc(OC(F)(F)F)cc1)C2 [PRETOMANID]
[6]
  MIC: 0.125 µg/mL
[7]
  MIC: 0.25 µg/mL (≈ 0.696 µM)

## COC(=O)[C@H]1[C@H]2C[C@@H]3c4[nH]c5cc(OC)ccc5c4CCN3C[C@H]2C[C@@H](OC(=O)c2cc(OC)c(OC)c(OC)c2)[C@@H]1OC [RESERPINE]
[6]
  MIC: 2 µg/mL
[7]
  MIC: 2 µg/mL (≈ 3.29 µM)

## Oc1cc(Cl)ccc1Oc1ccc(Cl)cc1Cl [TRICLOSAN]
[5]
  MIC: 8 µg/mL (≈ 27.6 µM)

## CO[C@@H]1[C@@H](OC(N)=O)[C@@H](O)[C@H](Oc2ccc3c(O)c(NC(=O)c4ccc(O)c(CC=C(C)C)c4)c(=O)oc3c2C)OC1(C)C [NOVOBIOCIN]
[8]
  MIC: 0.5 µg/mL
[9]
  MIC: 8 µg/mL
[6]
  MIC: 2 µg/mL
[10]
  MIC: 1 µg/mL
[11]
  MIC: 1 µg/mL
[12]
  MIC: 8 µg/mL
[13]
  MIC: 4 µg/mL
[7]
  MIC: 16 µg/mL (≈ 26.1 µM)

## CC[C@H](C)[C@H](N)C1=N[C@H](C(=O)N[C@@H](CC(C)C)C(=O)N[C@H](CCC(=O)O)C(=O)N[C@H](C(=O)N[C@H]2CCCCNC(=O)[C@H](CC(N)=O)NC(=O)[C@@H](CC(=O)O)NC(=O)[C@H](Cc3cnc[nH]3)NC(=O)[C@@H](Cc3ccccc3)NC(=O)[C@H]([C@@H](C)CC)NC(=O)[C@@H](CCCN)NC2=O)[C@@H](C)CC)CS1 [BACITRACIN] ({Ileψ(thiazoline)Cys}-L[dE]IK[dOrn]I[dF]H[dD]N; lactam 4-C)
[6]
  MIC: 16 µg/mL
[10]
  MIC: 16 µg/mL
[13]
  MIC: > 256 µg/mL
[7]
  MIC: > 256 µg/mL

## Clc1ccc(COC(Cn2ccnc2)c2ccc(Cl)cc2Cl)cc1 (configuration not stated) [ECONAZOLE]
[14]
  MIC: 6.4 µg/mL (≈ 16.8 µM)
[5]
  MIC: 1.6 µg/mL (≈ 4.19 µM)

## CC1=CC(=O)c2ccccc2C1=O [MENADIONE]
[15]
  fold change (FC): 3.5
[16]
  inhibition zone (IZ): 20 mm
[17]
  inhibition zone (IZ): 16 mm
[18]
  fold change (FC): 1.3

## CN[C@H](CC(C)C)C(=O)N[C@H]1C(=O)N[C@@H](CC(N)=O)C(=O)N[C@H]2C(=O)N[C@H]3C(=O)N[C@H](C(=O)N[C@H](C(=O)O)c4cc(O)cc(O)c4-c4cc3ccc4O)[C@H](O)c3ccc(c(Cl)c3)Oc3cc2cc(c3O[C@@H]2O[C@H](CO)[C@@H](O)[C@H](O)[C@H]2O[C@H]2C[C@](C)(N)[C@H](O)[C@H](C)O2)Oc2ccc(cc2Cl)[C@H]1O [VANCOMYCIN]
[9]
  MIC: 4 µg/mL
[6]
  MIC: 0.25 µg/mL
[10]
  MIC: 0.25 µg/mL
[7]
  MIC: 4 µg/mL (≈ 2.76 µM)

## OC(CS)C(O)CS (racemic) [DL-DITHIOTHREITOL]
[3]
  inhibition zone (IZ): 0 mm
[4]
  inhibition zone (IZ): 30 mm

## CC(C)/N=c1\cc2n(-c3ccc(Cl)cc3)c3ccccc3nc-2cc1Nc1ccc(Cl)cc1 [CLOFAZIMINE]
[19]
  Activity: inactive
[20]
  Activity: 15%
[14]
  MIC: 0.1 µg/mL (≈ 0.211 µM)
[5]
  MIC: 0.025 µg/mL (≈ 0.0528 µM)

## CC(C)[C@@H]1NC(=O)[C@H](C)OC(=O)[C@@H](C(C)C)NC(=O)[C@@H](C(C)C)OC(=O)[C@H](C(C)C)NC(=O)[C@H](C)OC(=O)[C@@H](C(C)C)NC(=O)[C@@H](C(C)C)OC(=O)[C@H](C(C)C)NC(=O)[C@H](C)OC(=O)[C@@H](C(C)C)NC(=O)[C@@H](C(C)C)OC1=O [VALINOMYCIN]
[6]
  MIC: 0.2 µg/mL
[7]
  MIC: 0.4 µg/mL (≈ 0.36 µM)

## Cc1c(C)n2c(CBr)c(C)c(=O)n2c1=O [MONOBROMOBIMANE]
[6]
  MIC: 125 µM
[21]
  MIC: 500 µM (≈ 136 µg/mL)

## CO[C@H]1/C=C/O[C@@]2(C)Oc3c(C)c(O)c4c(O)c(c(/C=N/N5CCN(C)CC5)c(O)c4c3C2=O)NC(=O)/C(C)=C\C=C\[C@H](C)[C@H](O)[C@@H](C)[C@@H](O)[C@@H](C)[C@H](OC(C)=O)[C@@H]1C [RIFAMPIN]
[8]
  MIC: 0.0002 µg/mL
[9]
  MIC: 0.0016 µg/mL
[6]
  MIC: 0.0004 µg/mL
[10]
  MIC: 0.0002 µg/mL
[11]
  MIC: 0.0004 µg/mL
[12]
  MIC: 0.0016 µg/mL
[13]
  MIC: 0.0008 µg/mL
[7]
  MIC: 0.0032 µg/mL (≈ 0.00389 µM)
